In PMC3064798 (Nucleic Acids Research, 2011):
“Also recorded” adds a separate entry of the source.

Experiments:
Format in all cases: biochemical
[1] = target: Klenow(exo^−) polymerase (Escherichia coli, UniProt P00582, D355A/E357A); assay: PEP
Method in brief: (§1)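 Polymerase end-point assay for single-base incorporation. 5 nM BODIPY-FL-labelled primer-1 was hybridised to 40 nM oligoTemplate-4, with the interrogation base complementary to dU. Absence of a +1 band on the 377 gel image at 100 μM counts as not active. IC50 was averaged from triplicates ± 1 SD. Incorporation bias is the analog IC50 divided by the natural-nucleotide (HOMedUTP) IC50.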

[2] = target: T1, Bst polymerase (Geobacillus stearothermophilus, UniProt P52026); assay: PEP
T1 sequence (P52026 1-876): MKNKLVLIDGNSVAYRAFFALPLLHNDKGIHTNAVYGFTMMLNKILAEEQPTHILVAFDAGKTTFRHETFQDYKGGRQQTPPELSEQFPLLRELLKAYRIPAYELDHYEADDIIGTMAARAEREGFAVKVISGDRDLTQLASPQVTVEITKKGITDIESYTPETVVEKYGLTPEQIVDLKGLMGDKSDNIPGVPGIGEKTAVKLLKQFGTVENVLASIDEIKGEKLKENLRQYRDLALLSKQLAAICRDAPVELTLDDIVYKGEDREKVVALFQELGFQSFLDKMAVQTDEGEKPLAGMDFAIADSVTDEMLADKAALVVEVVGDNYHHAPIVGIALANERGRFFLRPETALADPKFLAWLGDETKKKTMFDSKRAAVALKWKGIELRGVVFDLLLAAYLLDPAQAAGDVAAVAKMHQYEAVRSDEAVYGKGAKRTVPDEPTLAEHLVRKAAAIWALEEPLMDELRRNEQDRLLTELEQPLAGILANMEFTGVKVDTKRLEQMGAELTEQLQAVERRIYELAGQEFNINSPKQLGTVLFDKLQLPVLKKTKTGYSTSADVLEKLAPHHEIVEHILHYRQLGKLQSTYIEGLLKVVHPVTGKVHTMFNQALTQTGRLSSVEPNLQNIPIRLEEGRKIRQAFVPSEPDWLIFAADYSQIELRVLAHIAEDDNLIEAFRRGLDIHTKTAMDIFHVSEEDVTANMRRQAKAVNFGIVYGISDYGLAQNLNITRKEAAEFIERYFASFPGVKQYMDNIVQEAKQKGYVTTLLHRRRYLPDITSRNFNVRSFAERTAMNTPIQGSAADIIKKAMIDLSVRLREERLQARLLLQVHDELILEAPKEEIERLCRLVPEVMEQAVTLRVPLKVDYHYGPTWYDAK
Method in brief: as §1

[3] = target: Taq polymerase (Thermus aquaticus, UniProt P19821); assay: PEP; details: for IC50 values (activity in words): Taq, Not Active = no visible +1 band in 377 gel image at 100 μM
Taq polymerase, sequence (P19821 whole entry): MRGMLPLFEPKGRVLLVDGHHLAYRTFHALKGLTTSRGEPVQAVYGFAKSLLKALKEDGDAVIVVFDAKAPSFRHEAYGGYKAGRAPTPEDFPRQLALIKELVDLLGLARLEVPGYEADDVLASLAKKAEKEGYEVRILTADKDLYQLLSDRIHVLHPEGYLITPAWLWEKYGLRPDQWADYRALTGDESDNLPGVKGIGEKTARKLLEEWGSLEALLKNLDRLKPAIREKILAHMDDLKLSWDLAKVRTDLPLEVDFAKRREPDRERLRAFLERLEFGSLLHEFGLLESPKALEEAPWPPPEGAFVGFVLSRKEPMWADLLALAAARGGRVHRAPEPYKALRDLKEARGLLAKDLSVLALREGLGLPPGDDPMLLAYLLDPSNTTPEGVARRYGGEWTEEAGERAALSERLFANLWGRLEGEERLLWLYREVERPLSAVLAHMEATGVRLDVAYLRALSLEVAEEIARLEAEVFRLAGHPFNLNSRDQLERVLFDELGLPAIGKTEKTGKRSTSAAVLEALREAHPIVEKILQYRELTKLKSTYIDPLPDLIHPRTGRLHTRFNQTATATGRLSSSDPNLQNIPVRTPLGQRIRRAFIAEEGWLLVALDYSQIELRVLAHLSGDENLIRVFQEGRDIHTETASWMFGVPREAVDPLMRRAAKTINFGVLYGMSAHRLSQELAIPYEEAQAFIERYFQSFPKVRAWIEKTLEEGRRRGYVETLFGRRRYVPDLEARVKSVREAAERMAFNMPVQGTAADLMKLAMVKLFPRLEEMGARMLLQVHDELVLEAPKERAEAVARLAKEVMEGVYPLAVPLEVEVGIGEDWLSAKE
Method in brief: as §1

[4] = target: T2, Vent(exo^−) polymerase (Thermococcus litoralis, UniProt P30317, D141A/DEL1082-1471/DEL495-1032/E143A); assay: PEP; details: for Incorporation bias (analog IC50/HOMedUTP IC50): Vent(exo^−)
T2 sequence (P30317 with tags, fused parts or gaps D141A/E143A/DEL495-1032/DEL1082-1471): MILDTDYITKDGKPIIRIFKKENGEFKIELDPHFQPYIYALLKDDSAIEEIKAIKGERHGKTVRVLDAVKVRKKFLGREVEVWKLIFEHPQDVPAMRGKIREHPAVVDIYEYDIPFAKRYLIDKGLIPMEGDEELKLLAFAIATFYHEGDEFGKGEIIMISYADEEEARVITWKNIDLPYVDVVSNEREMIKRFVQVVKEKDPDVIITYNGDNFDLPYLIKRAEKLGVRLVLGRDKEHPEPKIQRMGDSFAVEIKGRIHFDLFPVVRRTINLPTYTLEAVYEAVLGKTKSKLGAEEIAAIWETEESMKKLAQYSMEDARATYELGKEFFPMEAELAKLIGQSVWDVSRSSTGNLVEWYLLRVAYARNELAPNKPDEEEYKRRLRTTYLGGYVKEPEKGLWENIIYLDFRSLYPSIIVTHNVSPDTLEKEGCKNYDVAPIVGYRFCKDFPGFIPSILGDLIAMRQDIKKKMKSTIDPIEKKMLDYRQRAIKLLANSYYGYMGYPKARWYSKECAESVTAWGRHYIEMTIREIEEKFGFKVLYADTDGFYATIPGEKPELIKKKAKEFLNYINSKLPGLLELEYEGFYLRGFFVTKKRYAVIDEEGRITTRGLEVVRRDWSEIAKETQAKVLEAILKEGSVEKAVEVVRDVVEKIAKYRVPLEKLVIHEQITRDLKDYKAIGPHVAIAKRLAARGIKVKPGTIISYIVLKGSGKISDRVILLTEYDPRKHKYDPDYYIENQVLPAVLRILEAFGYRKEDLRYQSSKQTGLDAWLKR
Method in brief: as §1

[5] = target: T2, Vent(exo^−) polymerase; assay: Nucleotide selectivity; details: against a 'G' template base
Method in brief: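 Base discrimination was measured by PEP assay. OligoTemplate-4 was replaced with 40 nM oligoTemplate-2 or oligoTemplate-5 to give mismatched template bases. For the T—G mismatch, 5 nM BODIPY-FL primer-3 was hybridised to 40 nM oligoTemplate-8. The selectivity ratio is the mismatched IC50 divided by the matched IC50.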

Row | SMILES | IC50 values (activity in words) ([1]; Klenow(exo^−), Not Active = no visible +1 band in 377 gel image at 100 μM) | IC50 values (activity in words) ([2]; Bst, Not Active = no visible +1 band in 377 gel image at 100 μM) | IC50 values (activity in words) [3] | IC50 [4] | Incorporation bias (analog IC50/HOMedUTP IC50) [4] | Selectivity ratio (mismatched IC50/matched IC50) [5] | IC50 [1] | Incorporation bias (analog IC50/HOMedUTP IC50) ([1]; Klenow(exo^−)) | IC50 [2] | Incorporation bias (analog IC50/HOMedUTP IC50) ([2]; Bst) | IC50 [3]
1 | CC(C)C(OCc1cn([C@H]2C[C@H](O)[C@@H](COP(=O)(O)OP(=O)(O)OP(=O)(O)O)O2)c(=O)[nH]c1=O)c1ccccc1[N+](=O)[O-] (mixture of isomers) [dU.III, 5-[1-(2-Nitrophenyl)-2-methyl-propyloxy]methyl-2'-deoxyuridine-5’-triphosphate] | Not Active^a | none of the Family A polymerases showed any activity; also recorded: Not Active^a | none of the Family A polymerases showed any activity; also recorded: Not Active^a | 5.9 ± 0.7 nM | 4.2 | poorly extending the primer before revealing inhibitory effects |  |  |  |  | 
2 | CC(OCc1cn([C@H]2C[C@H](O)[C@@H](COP(=O)(O)OP(=O)(O)OP(=O)(O)O)O2)c(=O)[nH]c1=O)c1ccccc1[N+](=O)[O-] (mixture of isomers) [dU.II, 5-[1-(2-Nitrophenyl)ethyloxy]methyl-2'-deoxyuridine-5’-triphosphate] |  |  | no activity at all; also recorded: Not Active^a | 2.2 ± 0.2 nM | 1.6 |  | 2400 ± 100 nM | 1500 | 3500 ± 200 nM | 1600 | 
3 | O=c1[nH]c(=O)n([C@H]2C[C@H](O)[C@@H](COP(=O)(O)OP(=O)(O)OP(=O)(O)O)O2)cc1COCc1ccccc1[N+](=O)[O-] [dU.I, 5-(2-Nitrobenzyloxy)methyl-2'-deoxyuridine-5’-triphosphate] |  |  |  | 2 ± 0.1 nM | 1.4 |  | 48 ± 4 nM | 30 | 98 ± 13 nM | 45 | 50000 nM
